Measured values: ChEMBL document CHEMBL1122754, “Synthesis and evaluation of (17 alpha,20E)-21-[125I]iodo-19-norpregna-1,3,5(10),20-tetraene-3,17 -diol and (17 alpha,20E)-21-[125I]iodo-11 beta-methoxy-19-norpregna-1,3,5(10),20-tetraene-3,17-diol (17 alpha-(iodovinyl)estradiol derivatives) as high specific activity potential radiopharmaceuticals” (J Med Chem, 1984)
Where “and” joins values, the source holds several entries; their conditions need not be identical. Identical values can stand only once.

Assays:
Rattus norvegicus [1] = experiment: In vivo distribution of the drug in uterus was determined at 3h following injection of five microcurics of the radiolabeled [125 I] compound in rats; format: ADME, organism-based
Summary of the method: (§1)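 Immature female Sprague-Dawley rats (20–25 days old) given 3–5 μCi of the ¹²⁵I-radioligand into the femoral vein; killed by cervical dislocation at 1, 2 or 3 h. Uterus blotted free of blood, 10–30-mg samples weighed. Heparinized blood centrifuged, 20-μL plasma samples taken. Gamma counting, dpm by absolute counting method. Expressed as percent dose/gram tissue; uterus/plasma ratio from these values.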

Rattus norvegicus [2] = experiment: In vivo distribution of the drug in uterus/plasma was determined at 2 hr following injection of five microcurics of the radiolabeled [125 I] compound in rats; format: ADME, organism-based; summary of the method: as §1
Rattus norvegicus [3] = experiment: In vivo distribution of the drug in uterus was determined at 2 hr following injection of five microcurics of the radiolabeled [125 I] compound in rats; format: ADME, organism-based; summary of the method: as §1
Rattus norvegicus [4] = experiment: (§2) In vivo distribution of the drug in uterus/plasma was determined at 3h following injection of five microcurics of the radiolabeled [125 I] compound in rats; format: ADME, organism-based; settings: other tissue; summary of the method: as §1
Rattus norvegicus [5] = experiment: In vivo distribution of the drug in plasma was determined at 3h following injection of five microcurics of the radiolabeled [125 I] compound in rats; format: ADME, organism-based; summary of the method: as §1
Rattus norvegicus [6] = experiment: In vivo distribution of the drug in uterus was determined at 1 hr following injection of five microcurics of the radiolabeled [125 I] compound in rats; format: ADME, organism-based; summary of the method: as §1
Rattus norvegicus [7] = experiment: In vivo distribution of the drug in plasma was determined at 2 hr following injection of five microcurics of the radiolabeled [125 I] compound in rats; format: ADME, organism-based; summary of the method: as §1
Rattus norvegicus [8] = experiment: In vivo distribution of the drug in plasma was determined at 1 hr following injection of five microcurics of the radiolabeled [125 I] compound in rats; format: ADME, organism-based; summary of the method: as §1
Rattus norvegicus [9] = experiment: In vivo distribution of the drug in uterus/plasma was determined at 1 hr following injection of five microcurics of the radiolabeled [125 I] compound in rats; format: ADME, organism-based; summary of the method: as §1
Rattus norvegicus [10] = organism: Rattus norvegicus; experiment: Specific activity and expressed as Ci/mmol; format: functional
Rattus norvegicus [11] = experiment: In vivo effect when coinjected with estradiol (50 ug) in immature rat plasma (after 1 hr); format: functional
Rattus norvegicus [12] = experiment: In vivo effect when coinjected with estradiol (50 ug) in immature rat muscle (after 1 hr); format: functional, Muscle tissue
Rattus norvegicus [13] = experiment: In vivo effect when coinjected with estradiol (50 ug) in immature rat uterus (after 1 hr); format: functional
Rattus norvegicus [14] = experiment: In vivo effect when coinjected with estradiol (50 ug) in immature rat liver (after 1 hr); format: functional
Rattus norvegicus [15] = experiment: as §2; format: ADME, organism-based; settings: other tissue; remark: listed apart in the source
Summary of the method: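 Female Sprague-Dawley rats aged 20–25 days received 3–5 µCi of the [125I] radioligand via the femoral vein and were killed by cervical dislocation at 1, 2 and 3 h. Uterus was blotted free of blood, and 10–30 mg samples were weighed. Heparinized blood was centrifuged, and 20 µL plasma samples were taken. Samples were gamma-counted, with dpm found by absolute counting. Values are % dose/g, and the uterus/plasma ratio was derived from them.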

Row | uterus/plasma ratio (Rattus norvegicus [15]) | Structure (SMILES) | Distribution (Rattus norvegicus [1]) [%] | uterus/plasma ratio (Rattus norvegicus [2]) | Distribution (Rattus norvegicus [3]) [%] | uterus/plasma ratio (Rattus norvegicus [4]) | Distribution (Rattus norvegicus [5]) [%] | Distribution (Rattus norvegicus [6]) [%] | Distribution (Rattus norvegicus [7]) [%] | Distribution (Rattus norvegicus [8]) [%] | uterus/plasma ratio (Rattus norvegicus [9]) | Specific activity (Rattus norvegicus [10]) | Dose (Rattus norvegicus [11]) [%] | Dose (Rattus norvegicus [12]) [%] | Dose (Rattus norvegicus [13]) [%] | Dose (Rattus norvegicus [14]) [%]
1 | – | C[C@]12CC[C@@H]3c4ccc(O)cc4CC[C@H]3[C@@H]1CC[C@@]2(O)/C=C/[125I] | 1.1 | 5 | 0.96 | 9.7 | 0.113 | 5.89 | 0.192 | 1.09 | 5.5 | 2200 Ci mM-1 and 2152 Ci mM-1 | – | – | – | –
2 | 66.3 | CO[C@H]1C[C@@]2(C)[C@@H](CC[C@@]2(O)/C=C/[125I])[C@@H]2CCc3cc(O)ccc3[C@H]21 | 15.9 | 68.3 | 17.2 | – | 0.24 | 8.18 | 0.25 | 0.28 | 29 | – | 0.34 | 1.29 | 1.25 | 4.52
